Assay outcomes as filed in PubChem.
A selection: hits, their analogues and other compounds. The true share with any hit is near 3.1%.
PGC1a acetyl inh: inhibitors of PGC1a acetylation signal, primary screen, cell-based, U2OS, AlphaScreen, inhibitor mode | AlphaScreen anti-acetyl-lysine; with virally co-expressed GCN5 acetyltransferase | inhibition, % at 15.6 µM | 350,000 tested, 0.17% active | AID 651687, 2012;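 active means every replicate shows inhibition of at least 40%; inconclusive means mean inhibition at least 40% but some replicate below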;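 further: 0% = neutral control wells and 100% = positive control wells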
HIV Env fusion: inhibitors of HIV-1 Env-driven cell-cell fusion, primary screen, HeLa-JRFL effector, CEM21 target cells, luciferase | inhibition, % at 12.3 µM | 360,000 tested, 1.1% active;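 active means mean replicate inhibition score of at least 50 and every replicate individually at or above 50; inconclusive means only one of the two criteria met; inactive means mean below 50 and not all replicates reaching 50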;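 further: 0% = plate neutral controls and 100% = maraviroc near 300 nM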
PAX8 reporter: inhibitors of PAX8-driven TPO luciferase reporter, primary screen, RMG-I cells, single concentration | 360,000 tested, 1.2% active | AID 652154, 2013 | inhibition, % at 12.6 µM | SteadyGlo, 24 h;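 active means mean replicate inhibition at least 60% with every replicate also reaching 60%; inconclusive means only one of the two criteria is met; inactive means mean below 60% and not all replicates reaching 60%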;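 further: luciferase light reporting Pax8 driven TPO promoter activity; plate controls were median of neutral control wells for no effect and mitoxantrone controls for full effect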
EWS-Fli inh: EWS/Fli-driven NR0B1 reporter inhibitors, primary screen, A673 cells, NR0B1 luciferase, luminescence, MLPCN library; viability-normalised; inhibition, % at 12.6 µM; 350,000 tested, 0.67% active;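 active means mean inhibition of at least 50% after viability correction, with every replicate also passing that limit; inconclusive means mean reaches 50% but only one of two replicates passes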;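 further: firefly luciferase signal divided by Alamar Blue viability fluorescence both relative to DMSO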
FN deposition inh: inhibitors of fibronectin matrix deposition, primary screen, AH1F cells, Alexa488-fibronectin fluorescence, plate reader | 350,000 tested, 0.086% active | AH1F fibroblasts, overnight | AID 743247, 2014 | inhibition, % at 12.6 µM;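 active means mean inhibition across replicates of 30% or more, regardless of how many single replicates reach that level; inconclusive means mean under 30% yet at least half of replicates reach 30%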;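 further: positive control wells lacked labelled fibronectin entirely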
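Assay system: AH1F fibroblasts / Quantity: 10000 cells per well / Medium: DMEM plus 2% serum, read in PBS / Reagent: labelled fibronectin 24 nM / Dosing: single dose, pinned / Times: 1 h cell attachment, overnight exposure to compound and label / Signal: fluorescence, ex 485 nm, em 525 nm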
FGF22 binding: binders of human FGF22 protein, primary screen, FGF22 synaptogenesis inhibitor project, biophysical, thermal shift, single point; Fibroblast growth factor 22 (Homo sapiens), Q9HCT0; recombinant FGF22 thermal shift, SYPRO orange fluorescence; percent of sucrose octasulfate shift, DMSO zero; activity (Tm shift, normalised), % at 9.99 µM; 340,000 tested, 1.5% active; AID 651658, 2012;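 active means mean Tm shift, scaled 0 neutral to 100 positive control, at about 1.3% or above, every replicate too, limit read from the data; inconclusive means no clear call, values can overlap the other calls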
Target sequence (Q9HCT0 whole entry, looked up): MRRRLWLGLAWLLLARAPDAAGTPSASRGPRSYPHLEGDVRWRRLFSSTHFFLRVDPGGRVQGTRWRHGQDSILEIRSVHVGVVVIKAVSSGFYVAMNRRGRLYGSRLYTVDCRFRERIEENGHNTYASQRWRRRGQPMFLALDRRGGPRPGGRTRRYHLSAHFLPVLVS
Numbers without * were called inactive; ? = inconclusive; . = not tested or not shown; ! = repeats disagree; [ ] = another dose, or the depositor's remark.

SMILES	PGC1a acetyl inh	HIV Env fusion	PAX8 reporter	EWS-Fli inh	FN deposition inh	FGF22 binding
Cc1ccccc1S(=O)(=O)N1CCCCN2[C@H](CO)[C@@H](c3ccc(-c4cccc(F)c4)cc3)[C@@H]2C1	3	.	-6	9	.	0
CN(C)CC(=O)N1[C@H](C(=O)NC2CCC2)[C@@H](CO)[C@@H]2Cn3c(ccc(-c4ccccc4)c3=O)[C@@H]21	.	1[16.7 µM]	.	-7	.	0
COc1ccc(NC(=O)Nc2ccc3c(c2)C(=O)N([C@H](C)CO)C[C@H](C)[C@H](CN(C)S(=O)(=O)c2ccc(C)cc2)OCCCC[C@@H](C)O3)cc1	-1	6[16.7 µM]	-5	-1	.	0
Cc1n[nH]c(C)c1S(=O)(=O)N(CC(=O)Nc1ccc2c(c1)OCCO2)c1ccc(C(C)C)cc1	-14	59*	8	6	-2	-1
O=C(COn1nnc2ccc(Cl)cc21)NC12CC3CC(CC(C3)C1)C2	85*	?	.	.	.	.
O=C(Nc1ccc(S(=O)(=O)N2CCOCC2)cc1)c1cc(-c2cc(Cl)ccc2O)n[nH]1	-18	-20	76*	59*	12	0
COc1ccc(-c2ccc([C@@H]3[C@@H](C#N)N[C@@H]3CO)cc2)cc1	9	-25[16.7 µM]	-20	-39	2	0
Cc1ccc([N+](=O)[O-])cc1N	.	7	19	3	0	43*
COc1ccc(NC(=O)Cc2ccccc2)cn1	.	-15	1	-11	5	0
C[C@@H]1CCCCO[C@H](CN(C)S(=O)(=O)c2ccccc2)[C@H](C)CN([C@@H](C)CO)C(=O)c2cc(NS(=O)(=O)c3ccc(F)cc3)ccc2O1	-6	-76[16.7 µM]	33	1	0	0
CC(C)(C)OC(=O)NCCCC[C@H](NC(=O)c1nc[nH]c1C(=O)NC(c1ccccc1)c1ccccc1)C(=O)OC(C)(C)C	.	-59	80*	22	6	0
COc1cccc(C#Cc2ccc([C@@H]3[C@H](C#N)N(C(=O)c4ccccn4)[C@H]3CO)cc2)c1	-18	.	98*	-26	3	0
COc1cccc(C#Cc2ccc([C@@H]3[C@@H](C#N)N(C(=O)C4CCC4)[C@H]3CO)cc2)c1	-10	12[16.7 µM]	24	6	1	0
COc1cccc(NC(=O)N2CCN(S(C)(=O)=O)CC2)c1	-2	1	0	-12	.	0
COc1cc(/C=N/NC(=O)c2ccncc2)ccc1Oc1ccc([N+](=O)[O-])cn1	6	-4	4	5	8	0
CCOC(=O)CNC(=O)C1Cc2ccccc2CN1S(=O)(=O)c1cccs1 (stereo unspecified)	-8	3	-15	-1	-8	43*
Cc1c(CCOC(=O)c2ccc(N3CCOCC3)c([N+](=O)[O-])c2)sc[n+]1CC#N	3	-31	-3	2	-1	0
N#Cc1cccc(-c2ccc(C3[C@@H]4CN(C(=O)C5CC5)C[C@H]3N4)cc2)c1 (stereo partly specified)	-17	.	98*!	-3	8	.
CNC[C@@H]1Oc2cc(C#CC3CCCCC3)ccc2S(=O)(=O)N([C@@H](C)CO)C[C@@H]1C	-14	28[16.7 µM]	92*	56*	2	0
COCC(=O)Nc1ccc2c(c1)C(=O)N(C)[C@@H]1CC[C@H](CC(=O)NCc3cccc(F)c3)O[C@H]1CO2	-1	-26[16.7 µM]	-16	7	-7	0
Cc1noc(C)c1NC(=O)Nc1ccc2c(c1)C(=O)N([C@@H](C)CO)C[C@@H](C)[C@@H](CN(C)C(=O)Nc1ccccc1)OCCCC[C@@H](C)O2	-3	7[16.7 µM]	-12	-16	8	0
C[C@H]1CN([C@@H](C)CO)C(=O)c2ccccc2-c2ccccc2CO[C@@H]1CN(C)C(=O)[C@@H](Cc1ccccc1)N(C)C	-3	16[16.7 µM]	13	-2	.	0
Cc1ccc(S(=O)(=O)N(C)C[C@@H]2Oc3ccc(NC(=O)Nc4cccc5ccccc45)cc3C(=O)N([C@@H](C)CO)C[C@@H]2C)cc1	-4	9[16.7 µM]	11	1	.	.
Cc1cc[n+](CC(=O)c2ccc(NC(=O)c3ccccc3)cc2)c2ccccc12	.	5	80*	22	-11	43
Cc1cc(C(=O)CN2C(=O)C(=O)N(Cc3ccco3)C2=O)c(C)n1CCc1ccc(F)cc1	.	.	12	4	1	0
SMILES	PGC1a acetyl inh	HIV Env fusion	PAX8 reporter	EWS-Fli inh	FN deposition inh	FGF22 binding
CCCCCCCCCCCCCCCC(=O)OCC1OC(n2ccc(N)nc2=O)C(O)C1O (stereo unspecified)	-1	75*	13	38	-7	0
Cc1ccc(S(=O)(=O)NCC(=O)OCC(=O)NCc2cccs2)cc1	-4	.	-4	-1	-1	0
COCC(=O)N(C)C[C@@H]1Oc2cc(-c3ccc(C)cc3)ccc2S(=O)(=O)N([C@@H](C)CO)C[C@@H]1C	7	-13[16.7 µM]	.	-11	1	0
CCC(=O)N(C)C[C@@H]1Oc2cc(C#CC3CC3)ccc2S(=O)(=O)N([C@H](C)CO)C[C@H]1C	-6	10[16.7 µM]	.	8	.	0
COc1ccc(S(=O)(=O)Nc2ccc3c(c2)CC(=O)N([C@@H](C)CO)C[C@H](C)[C@H](CN(C)S(=O)(=O)c2ccccc2)O3)cc1	6	66*[16.7 µM]	-2	6	.	0
CC(C)C(NS(=O)(=O)c1ccc2c(c1)C(C)(C)C(=O)N2C)C(=O)NCc1ccccc1Cl (stereo unspecified)	-4	62*	3	7	-5	0
C1CC2CN(c3nc4nonc4nc3N3CCSCC3)CCN2C1 (stereo unspecified)	4	7	-3	4	7	44*
Cc1ccc(O)c(-c2cc(C(F)(F)C(F)F)nc(-c3ccccc3)n2)c1	10	.	.	.	.	.
COc1ccccc1NC(=O)N[C@@H]1CC[C@@H](CCNC(=O)c2ccc3c(c2)OCO3)O[C@@H]1CO	14	11[16.7 µM]	-1	1	-15	0
Cc1ccc(OCCCCNC(C)c2ccccc2)c(C)c1 (stereo unspecified)	4	96*	10	21	13	0
O=C(O)CCC(=O)Nc1ccc(C(=O)OCC(=O)c2ccc(Cl)cc2Cl)cc1	-2	4	9	2	9	43*
COc1cccc(Nc2nnc(SCN3C(=O)c4ccccc4C3=O)s2)c1	-2	.	84*	-14	-3	0
C[C@@H]1CN([C@H](C)CO)C(=O)c2cccc(NS(=O)(=O)c3cn(C)cn3)c2O[C@@H]1CN(C)Cc1ccccc1	.	10[16.7 µM]	-5	-2	.	0
CCCCCCCCN1C(=O)[C@@H](CC(=O)N2CCN(C(=O)c3ccco3)CC2)C[C@@]2(C(=O)OC)C1=C[C@H](C(C)(C)C)O[C@@H]2C	.	27	84*	24	-8	0
CCCCSc1nnc(CCCCCNC(=O)OC(C)(C)C)o1	-6	55*	.	.	-7	.
C[C@@H]1CN([C@H](C)CO)C(=O)c2cc(NC(=O)c3ccncc3)ccc2O[C@@H](C)CCCCO[C@H]1CN(C)C	-20	9[16.7 µM]	-21	-12	.	0
Cc1ccc(NC(=O)Nc2cccc([N+](=O)[O-])c2)nc1	-7	0	-30	-51	15	43*
Cc1ccc(CN2CC(=O)N3[C@@H](CO)[C@H](c4ccc(-c5ccccc5F)cc4)[C@@H]3C2)cc1	4	.	.	-1	0	.
